Experimental findings from ChEMBL document CHEMBL1152540, “Antioxidant efficacy of iridoid and phenylethanoid glycosides from the medicinal plant Teucrium chamaedris in cell-free systems” (Bioorg Med Chem, 2009) are described below.

Assay [1] has as its system Radical scavenging activity. In words: Antioxidant activity assessed as DPPH radical scavenging activity after 30 mins by spectrophotometry. Format: functional.
Assay [2] in a line: Antioxidant activity assessed as inhibition of lipid peroxidation after 60 mins by TBARS assay. Format: functional. The essentials: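 Olive oil (10.0 µg) was emulsified with Tween-40 in 0.2 M Tris-HCl, pH 7.4. The emulsion was UV-irradiated at 254 nm for 60 min, then stirred 24 h at room temperature. Thiobarbituric acid-reactive species were developed in a boiling water bath for 90 min and centrifuged, and the supernatant was read at 532 nm. Inhibition was given as % versus a blank without compound.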

Assay [3] can be described thus: Antioxidant activity assessed as inhibition of Fe3+ ion-induced 2-deoxyribose oxidation after 24 hrs by TBA method. The assay is classed as functional. The essentials: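 EDTA, FeCl3 and H2O2 (1.0 mM each) were preincubated for 1 h at 37 °C. 2-Deoxyribose (28 mM) and ascorbic acid (1.0 mM) were then added. Compounds at 5, 10 or 20 µM (150 µL per 1350 µL mixture) were incubated 24 h at 37 °C. Degradation was measured with TBA 0.5%/TCA 2.5% at 90 °C for 3 h, read at 532 nm, in triplicate.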

A short description of assay [4]: Antioxidant activity assessed as inhibition of H2O2-induced bovine serum albumin oxidation after 10 mins by spectrophotometry. The following applies: in the assay text read “after 1 hr” for “after 10 mins”. The assay is classed as functional. Summed up:
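BSA (10 mg/mL) was incubated 1 h at 37 °C in 20 mM phosphate, pH 7.4, with FeCl3 400 µM, H2O2 3 mM, ascorbate 400 µM and metabolite at 5, 10 or 20 µM. Carbonyls were derivatized with DNPH (20 mM in 2 N HCl) and TCA 20%, then centrifuged. The pellet was washed with EtOH/EtOAc, dissolved in 6 M guanidine-HCl, pH 6.5, and read at 370 nm. Runs were in triplicate, as % versus blank.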

For assay [5], the system named is Radical scavenging activity. Put plainly: Antioxidant activity assessed as trolox equivalent of DPPH radical scavenging activity after 30 mins by spectrophotometry. Format: functional.
The nature of assay [6]: Antioxidant activity assessed as trolox equivalent of lipid peroxidation inhibition after 60 mins by TBARS assay. The assay is classed as functional.
Assay [7] in a line: Antioxidant activity assessed as trolox equivalent of inhibition of Fe3+ ion-induced 2-deoxyribose oxidation after 24 hrs by TBA method. Format: functional.
A short description of assay [8]: Antioxidant activity assessed as hydroxyl radical scavenging activity at 20 uM. Format: functional.
Assay [9] is described as follows: Antioxidant activity assessed as trolox equivalent of inhibition of H2O2-induced bovine serum albumin oxidation after 1 hr by spectrophotometry.
Assay [10] is described as follows: Antioxidant activity assessed as inhibition of H2O2-induced bovine serum albumin oxidation after 1 hr by spectrophotometry.

In the case of `Cc1c(C)c2c(c(C)c1O)CCC(C)(C(=O)O)O2` (stereo unspecified) [TROLOX], the IC50 in [1] came to 21 µM; in [2] it was 31.8 µM; in assay [3] it was 18 µM; in [4] it was 69.2 µM.
Turning to `C[C@@H]1O[C@@H](O[C@@H]2[C@@H](O)[C@H](OCCc3ccc(O)c(O)c3)O[C@H](CO)[C@H]2OC(=O)/C=C/c2ccc(O)c(O)c2)[C@H](O[C@@H]2OC[C@H](O)[C@@H](O)[C@H]2O)[C@H](O)[C@H]1O`, the Activity result is “Dose-dependent effect” in assay [1]; 1.4 in [5]; 2 in assay [6]; 0.5 in [7]; 54.7% in assay [8]; 1.5 in [9]. In addition, the IC50 is 16.5 µM in assay [1], 16.3 µM in assay [2], 34.6 µM in [3] and 44.8 µM in assay [4].
For the compound `C[C@@H]1O[C@@H](O[C@@H]2[C@@H](O)[C@H](OCCc3ccc(O)c(O)c3)O[C@H](CO)[C@H]2OC(=O)/C=C/c2ccc(O)c(O)c2)[C@H](O)[C@H](O)[C@H]1O` [ACETOSIDE], the Activity entry in [1] is “Dose-dependent effect”; in assay [5] it was 1.3; in [6] it was 3.3; in assay [7] it was 0.5; in assay [9], 1.2. For the same compound, the IC50 in assay [1] was found to be 15.3 µM; in assay [2] it was 9.7 µM; in assay [3], 26.4 µM; in [4], 57.2 µM.
Regarding `CC(=O)O[C@]1(C)C[C@H](O)[C@@]2(O)C=CO[C@H](O[C@@H]3O[C@H](CO)[C@@H](O)[C@H](O)[C@H]3O)[C@H]21`, the Activity entry is “Dose-dependent effect” in assay [1], 0.7 in [6], 0.3 in assay [7] and 2.9 in assay [9]. In addition, the IC50 in assay [1] is above 300 µM; in assay [2], 45.5 µM; in assay [3] it was 51 µM; in [4], 23.5 µM.
For `COc1ccc(/C=C/C(=O)OC[C@H]2O[C@@H](O[C@H]3OC=C[C@@]4(O)[C@@H]3[C@](C)(O)C[C@@H]4O)[C@H](O)[C@@H](O)[C@@H]2O)cc1OC`, the Activity result in [1] was “Dose-dependent effect”; in assay [6] it was 1; in assay [7] it was 0.7; in assay [9], 6.5. Moreover, the IC50 was above 300 µM in [1], 33.1 µM in assay [2], 26.5 µM in [3] and 10.7 µM in assay [10].
Take `COc1ccc(/C=C/C(=O)OC[C@H]2O[C@@H](O[C@H]3OC=C[C@@]4(O)[C@@H]3[C@](C)(O)C[C@@H]4O)[C@H](O[C@@H]3O[C@H](CO)[C@@H](O)[C@H](O)[C@H]3O)[C@@H](O)[C@@H]2O)cc1`: the Activity entry in assay [1] is “Dose-dependent effect”; in assay [6], 0.8; in assay [7], 1.4; in assay [9] it was 5.4. The IC50 in [1] is above 300 µM; in assay [2], 39 µM; in assay [3], 12.9 µM; in [4], 12.8 µM.
Regarding `CC(=O)O[C@]1(C)C[C@H](O)[C@H]2C=CO[C@H](O[C@@H]3O[C@H](CO)[C@@H](O)[C@H](O)[C@H]3O)[C@H]21`, the Activity result was “Dose-dependent effect” in assay [1], 0.7 in assay [6], 0.3 in [7] and 1.8 in [9]. For the same compound, the IC50 in [1] was above 300 µM; in assay [2] it was 44.2 µM; in [3] it was 52.2 µM; in [4] it was 38.9 µM.
With `COc1ccc(/C=C/C(=O)OC[C@H]2O[C@@H](O[C@H]3OC=C[C@@]4(O)[C@@H]3[C@](C)(O)C[C@@H]4O)[C@H](O)[C@@H](O)[C@@H]2O)cc1`, the Activity result in [1] was “Dose-dependent effect”; in assay [6], 0.5; in assay [7], 1.4; in [9] it was 6.6. Besides, the 50% inhibitory concentration (IC50) is above 300 µM in [1], 67.3 µM in [2], 13.2 µM in assay [3] and 10.4 µM in assay [10].
In the case of `COc1ccc(/C=C/C(=O)OC[C@H]2O[C@@H](O[C@H]3OC=C[C@H]4[C@@H]3[C@](C)(O)C[C@@H]4O)[C@H](O)[C@@H](O)[C@@H]2O)cc1OC`, the IC50 in [1] is above 300 µM.
Consider `COc1cc(/C=C/C(=O)O[C@H]2[C@H](O[C@@H]3O[C@@H](C)[C@H](O)[C@@H](O)[C@H]3O[C@@H]3OC[C@H](O)[C@@H](O)[C@H]3O)[C@@H](O)[C@H](OCCc3ccc(O)c(O)c3)O[C@@H]2CO)ccc1O`, for which the Activity entry is “Dose-dependent effect” in assay [1]; 1.5 in [5]; 1.5 in assay [6]; 0.6 in assay [7]; 2.1 in [9]. The IC50 in [1] was 14 µM; in [2] it was 20.9 µM; in assay [3], 32 µM; in assay [4], 32.8 µM.
Consider `C[C@@H]1O[C@@H](O[C@@H]2[C@@H](O)[C@H](OCCc3ccc(O)c(O)c3)O[C@H](COC(=O)/C=C/c3ccc(O)c(O)c3)[C@H]2O)[C@H](O[C@@H]2OC[C@H](O)[C@@H](O)[C@H]2O)[C@H](O)[C@H]1O`, for which the Activity entry was “Dose-dependent effect” in assay [1]; 0.5 in assay [5]; 1.2 in [6]; 0.7 in [7]; 1.8 in [9]. Also, the IC50 in assay [1] worked out at 38.3 µM; in [2], 26.3 µM; in [3], 33.5 µM; in [4], 38 µM.
As for `COc1cc(/C=C/C(=O)OC[C@H]2O[C@@H](OCCc3ccc(O)c(O)c3)[C@H](O)[C@@H](O[C@@H]3O[C@@H](C)[C@H](O)[C@@H](O)[C@H]3O[C@@H]3OC[C@H](O)[C@@H](O)[C@H]3O)[C@@H]2O)ccc1O`, the Activity result is “Dose-dependent effect” in assay [1]; 1.9 in [5]; 0.7 in assay [6]; 0.5 in [7]; 3.8 in assay [9]. Moreover, the IC50 worked out at 11 µM in assay [1], 46.7 µM in assay [2], 37.3 µM in [3] and 18.1 µM in assay [4].
